How the values were obtained:
[1] = molecular target: Estrogen receptor (Homo sapiens) (UniProt Q92731+P03372); test: Ratio of binding affinity for purified human estrogen beta receptors to that of binding affinity for purified human estrogen alpha receptors.
[2] = molecular target: T1, Estrogen receptor (Homo sapiens) (UniProt P03372); test: Transcriptional agonistic efficacy against ER alpha at 10e-6 M by cotransfection in HEC-1 cells; format: functional, cell-based
T1 sequence (whole entry): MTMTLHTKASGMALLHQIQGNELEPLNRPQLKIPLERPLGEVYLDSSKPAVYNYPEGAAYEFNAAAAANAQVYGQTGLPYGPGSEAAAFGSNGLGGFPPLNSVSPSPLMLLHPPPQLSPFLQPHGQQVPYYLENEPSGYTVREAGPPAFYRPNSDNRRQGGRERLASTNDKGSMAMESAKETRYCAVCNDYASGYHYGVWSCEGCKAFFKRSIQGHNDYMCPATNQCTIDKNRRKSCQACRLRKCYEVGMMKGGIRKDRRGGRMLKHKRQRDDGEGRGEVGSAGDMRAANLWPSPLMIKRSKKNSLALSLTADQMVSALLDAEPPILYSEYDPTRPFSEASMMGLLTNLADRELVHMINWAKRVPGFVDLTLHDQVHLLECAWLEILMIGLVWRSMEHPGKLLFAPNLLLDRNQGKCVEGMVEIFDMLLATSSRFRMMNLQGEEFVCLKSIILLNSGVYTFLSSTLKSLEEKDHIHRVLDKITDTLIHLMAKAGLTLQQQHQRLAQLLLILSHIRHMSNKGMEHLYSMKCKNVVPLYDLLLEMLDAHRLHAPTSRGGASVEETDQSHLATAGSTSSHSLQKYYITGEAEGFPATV
In short: (§1)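 HEC-1 cells were grown in charcoal dextran-treated calf serum medium without phenol red. They were lipofected for 5 h at 37 °C with ERα or ERβ expression vector, 2ERE-pS2-Luc reporter and pCMV β-galactosidase control. Agonist screen used 10^-8 and 10^-6 M ligand for 24 h. Read-out is luciferase corrected by β-galactosidase, expressed as % of the 10^-9 M estradiol response.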

[3] = molecular target: Estrogen receptor beta (Homo sapiens) (UniProt Q92731); test: Binding affinity for purified human Estrogen receptor beta was determined using a competitive radiometric binding assay with estradiol
Estrogen receptor beta (Homo sapiens), sequence (Q92731 whole entry): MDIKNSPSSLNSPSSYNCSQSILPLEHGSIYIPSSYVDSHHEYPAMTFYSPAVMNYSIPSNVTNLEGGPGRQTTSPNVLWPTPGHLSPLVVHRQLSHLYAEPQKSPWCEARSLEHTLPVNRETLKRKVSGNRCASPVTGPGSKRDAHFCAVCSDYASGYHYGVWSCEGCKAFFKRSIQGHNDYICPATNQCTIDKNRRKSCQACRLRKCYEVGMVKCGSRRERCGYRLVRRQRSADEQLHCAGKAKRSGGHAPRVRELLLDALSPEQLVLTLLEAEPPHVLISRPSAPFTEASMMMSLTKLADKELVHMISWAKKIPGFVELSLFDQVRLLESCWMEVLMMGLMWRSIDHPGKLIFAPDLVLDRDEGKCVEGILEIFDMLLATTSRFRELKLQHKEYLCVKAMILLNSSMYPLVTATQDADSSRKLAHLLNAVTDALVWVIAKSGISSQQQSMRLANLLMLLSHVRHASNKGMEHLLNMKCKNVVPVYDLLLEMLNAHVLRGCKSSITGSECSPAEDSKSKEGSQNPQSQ

[4] = molecular target: T1, Estrogen receptor (Homo sapiens); test: Transcriptional antagonistic efficacy agains ER alpha at 10e-6 M by cotransfection in HEC-1 cells; format: functional, cell-based
In short: (§2)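 Cotransfection in HEC-1 cells as for agonism: ERα or ERβ vector, 2ERE-pS2-Luc reporter, β-galactosidase control, lipofectin for 5 h. Ligand at 10^-6 M was given together with 10^-9 M estradiol for 24 h. Luciferase activity was normalized to β-galactosidase and expressed relative to 10^-9 M estradiol alone, set at 100%.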

[5] = molecular target: Estrogen receptor beta (Homo sapiens) (UniProt Q92731); test: Transcriptional agonistic efficacy against ER beta at 10e-6 M was determined by cotransfection in HEC-1 cells; format: functional, cell-based
In short: as §1

[6] = molecular target: T1, Estrogen receptor (Homo sapiens); test: Transcriptional agonistic efficacy against ER alpha at 10e-8 M by cotransfection in HEC-1 cells; format: functional, cell-based
In short: as §1

[7] = molecular target: T1, Estrogen receptor (Homo sapiens); test: Binding affinity for purified human Estrogen receptor alpha was determined using a competitive radiometric binding assay with [3H]estradiol
[8] = molecular target: Estrogen receptor beta (Homo sapiens) (UniProt Q92731); test: Transcriptional antagonistic efficacy against ERbeta at 10e-6 M by cotransfectio in HEC-1 cells; format: functional, cell-based
In short: as §2

[9] = molecular target: Estrogen receptor beta (Homo sapiens) (UniProt Q92731); test: Transcriptional agonistic efficacy against ER beta at 10e-8 M by cotransfection in HEC-1 cells; format: functional, cell-based
In short: as §1

[10] = molecular target: Estrogen receptor beta (Homo sapiens) (UniProt Q92731); test: Binding affinity for purified human Estrogen receptor beta by displacement of [3H]estradiol

Row | Structure (SMILES) | Ratio [1] | Efficacy [2] [%] | RBA [3] [%] | Efficacy [4] [%] | Efficacy [5] [%] | Efficacy [6] [%] | RBA [7] [%] | Efficacy [8] [%] | Efficacy [9] [%] | RBA [10] [%]
1 | Oc1ccc(C(=C2C3CCCC2CCC3)c2ccc(O)c(O)c2)cc1 | 1.7 | 20 | 187 | 38 | 2 | 15 | 108 | 2 | 2 | –
2 | Oc1ccc(C(c2ccc(O)cc2)C2CCCCC2)cc1 | 2.8 | – | 9 | – | – | – | 3.2 | – | – | –
3 | Oc1ccc(C(c2ccc(O)cc2)C2C3CCCC2CCC3)cc1 (stereo not drawn) | 0.87 | 41 | 13 | 40 | 50 | 16 | 15 | 55 | 21 | –
4 | Oc1ccc(C(=C2C3CC4CC(C3)CC2C4)c2ccc(O)cc2)cc1 | 1.3 | 20 | 317 | 19 | 2 | 20 | 243 | 2 | 2 | –
5 | Oc1ccc(C2(c3ccc(O)cc3)C3CCCC2CCC3)cc1 | 0.81 | 6 | 0.25 | 43 | 4 | 1 | 0.31 | 78 | 2 | –
6 | Oc1ccc(C(=C2C3CCCC2CCC3)c2ccc(O)cc2)cc1 | 0.59 | 22 | – | 23 | 2 | 25 | 513 | 2 | 2 | 301
7 | Oc1ccc(C(=C2C3CCCC2CCC3)c2ccc(F)cc2)cc1 | 1.3 | 63 | – | 65 | 10 | 58 | 40 | 16 | 7 | 52
8 | Oc1ccc(C(=C2CC3CC2C2CCCC32)c2ccc(O)cc2)cc1 (stereo not drawn) | 1.3 | 26 | 125 | 35 | 2 | 27 | 97 | 2 | 2 | –
9 | Oc1ccc(C(=C2C3CCCC2CCC3)c2ccccc2)cc1 | 1.1 | 80 | 35 | 83 | 17 | 71 | 31 | 22 | 8 | –
10 | Oc1ccc(C(=C2C3CCCC2CCC3)c2cccc(O)c2)cc1 | 1.9 | – | 89 | – | – | – | 46 | – | – | –

More lines, now with the values ahead:

Row | Ratio [1] | Efficacy [2] [%] | RBA [3] [%] | Efficacy [4] [%] | Efficacy [5] [%] | Efficacy [6] [%] | RBA [7] [%] | Efficacy [8] [%] | Efficacy [9] [%] | RBA [10] [%] | Structure (SMILES)
11 | 1.4 | 4 | 13 | 30 | 1 | 1 | 9 | 15 | 1 | – | CC1(C)CC(=C(c2ccc(O)cc2)c2ccc(O)cc2)C[C@]2(C)C(C)(C)[C@H]3CC[C@@]12C3
12 | 0.8 | 11 | 8 | 18 | 3 | 5 | 10 | 13 | 2 | – | CC12CCC(C1)C(C)(C)C2=C(c1ccc(O)cc1)c1ccc(O)cc1 (stereo not drawn)
13 | 4.9 | 12 | 334 | 22 | 3 | 9 | 68 | 4 | 2 | – | Oc1ccc(C(=C2CCCCC2)c2ccc(O)cc2)cc1
14 | 3.3 | 28 | 189 | 21 | 4 | 24 | 57 | 4 | 3 | – | CC12CCC(CC1=C(c1ccc(O)cc1)c1ccc(O)cc1)C2(C)C (stereo not drawn)
15 | 4.5 | 22 | 211 | 32 | 3 | 25 | 47 | 3 | 3 | – | Oc1ccc(C(=C2CC3CCC2C3)c2ccc(O)cc2)cc1 (stereo not drawn)

From ChEMBL document CHEMBL1136773, “Bridged bicyclic cores containing a 1,1-diarylethylene motif are high-affinity subtype-selective ligands for the estrogen receptor” (J Med Chem, 2003)
